Source: PubChem
Most compounds without a hit are left out; they make up all but 2% or so of the library.
TRAIL sens C8 = caspase-8 TRAIL sensitization; NB7+C8 cells + TRAIL, ATPlite viability luminescence; inhibition (viability loss, TRAIL sensitization), % at 10 µM; actives 1% (n = 360,000); AID 624354;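 active = compounds causing at least 50% loss of cell viability in the single-dose screen, relative to plate controls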
FLuc inhib CS = inhibits firefly luciferase, flagging false hits in luciferase inhibition screens | P08659 | ATPLite firefly luciferase biochemical luminescence, 10 min | inhibition, % at 10 µM | actives 1.5% (n = 200,000) | AID 1006;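 active = inhibition above about 50% when tested at 10 µM, limit read from the data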
Target sequence (P08659 whole entry, looked up): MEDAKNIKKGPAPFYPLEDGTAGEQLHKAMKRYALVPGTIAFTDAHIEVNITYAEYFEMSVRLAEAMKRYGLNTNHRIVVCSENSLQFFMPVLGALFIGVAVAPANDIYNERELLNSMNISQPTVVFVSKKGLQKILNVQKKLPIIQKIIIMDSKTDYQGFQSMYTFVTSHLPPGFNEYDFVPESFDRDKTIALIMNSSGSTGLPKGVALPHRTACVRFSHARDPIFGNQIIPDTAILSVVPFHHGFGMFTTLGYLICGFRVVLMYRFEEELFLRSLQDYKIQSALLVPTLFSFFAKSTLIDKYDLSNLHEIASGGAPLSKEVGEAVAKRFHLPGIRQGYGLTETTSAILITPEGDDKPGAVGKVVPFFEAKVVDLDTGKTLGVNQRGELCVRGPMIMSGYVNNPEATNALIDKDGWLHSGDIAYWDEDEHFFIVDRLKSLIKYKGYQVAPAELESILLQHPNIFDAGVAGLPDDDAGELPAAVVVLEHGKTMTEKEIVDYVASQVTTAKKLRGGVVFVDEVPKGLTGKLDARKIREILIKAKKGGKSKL
HSP90 refold inh = HSP90 refolding inhibition in rabbit reticulocyte lysate | luciferase refolding luminescence, 3 h | actives 0.91% (n = 290,000) | AID 1789 | inhibition, % at 5.6 µM;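 active = inhibition above the screen-wide mean plus 3 SD, computed separately per campaign, cut at about 16% in these data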;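 also: inhibitors lower the luminescence because luciferase stays unfolded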
PPC-1+TRAIL kill = PPC-1 cancer cell killing with TRAIL present; PPC-1 cells + TRAIL, ATPLite viability luminescence; cell killing (% activity), % at 4 µM or 5 µM; actives 0.41% (n = 220,000);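 active = cell killing above 50% in the first pass at 4 µM, then a duplicate retest at 5 µM averaging 50% or more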
FLuc stim CS = affects firefly luciferase, flagging false hits in luciferase stimulation screens; P08659; ATPlite luciferase biochemical, luminescence, 10 min; 0 = ATP-free wells, 1 = DMSO control; activation factor at 10 µM; 200,000 tested, under 10 active; AID 1027;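 active = luciferase activation factor, scaled between plate controls, of at least 2 with compound at 10 µM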
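assay system = Luciferase/luciferin detection reagent, cell-free biochemical luciferase assay | also added = ATP substrate | times = 10 min post-reagent at room temperature | measured by = luminescence from luciferase reaction | measure = luciferase activation, seen as luminescence increase over controls | benchmarks = low control with PBS replacing ATP, high control enzyme plus ATP without compound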
PPC1 cytotox = kills PPC-1 cells; shares compounds with PPC-1+TRAIL kill; PPC-1 viability, ATPlite luminescence, overnight; cytotoxicity, % at 5 µM; actives 50% (n = 1,200); AID 1447;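 active = reconfirmed compounds whose average cytotoxicity reaches 50% or more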
Large screens that a line does not name were inactive (follow-up assays come after a bar, where shown).

O=C1C(Cl)=C(Nc2ccc3cn[nH]c3c2)C(=O)c2ccccc21	TRAIL sens C8 72, PPC-1+TRAIL kill 76 (no result: FLuc inhib CS, FLuc stim CS) | PPC1 cytotox 69
CC(=O)N1CCN(C(=O)COc2ccccc2C(=O)Nc2ccccc2)CC1	none | PPC1 cytotox inactive
CCc1ccc(Nc2nnc(SCC(=O)Nc3sccc3C(N)=O)s2)cc1	none
CN1CCN(CC(O)COc2ccc(Cl)cc2)CC1 (centres undefined)	none | PPC1 cytotox inactive
O=C1C(C=NCc2ccco2)=C(O)c2ccccc21	none
COCCNc1ncnc2c1ncn2[C@H]1CN(Cc2ccco2)C[C@@H](CO)O1	none (no result: FLuc inhib CS, HSP90 refold inh, PPC-1+TRAIL kill, FLuc stim CS)
CCCCS/C(N)=N/N=C/c1cc(C)ccc1O	none
CCCS(=O)(=O)NC(=O)C1(C)CCN(C(=O)COc2ccc(Cl)cc2Cl)C1 (centres undefined)	none (no result: FLuc inhib CS, HSP90 refold inh, PPC-1+TRAIL kill, FLuc stim CS)
Cc1ccc(C(=O)Nc2ccc3c(c2)OCCO3)o1	TRAIL sens C8 54, FLuc inhib CS 84, PPC-1+TRAIL kill 62 | PPC1 cytotox 59
COc1ccc(C(=O)NC(=O)Nc2cc(C)ccn2)cc1	TRAIL sens C8 84, FLuc inhib CS 92, HSP90 refold inh 22, PPC-1+TRAIL kill 87 | PPC1 cytotox 87
Cc1csc(NC(=O)CCS(=O)(=O)c2ccc(Br)cc2)n1	none | PPC1 cytotox inactive
CCCCN(C(=O)CSc1nnc(Nc2ccc(C)c(C)c2)s1)c1c(N)n(Cc2ccccc2)c(=O)[nH]c1=O	FLuc inhib CS 63 | PPC1 cytotox inactive
COc1ccc(-c2cc(C#N)nc(Cl)n2)cc1	none (no result: FLuc inhib CS, FLuc stim CS) | PPC1 cytotox inactive
CC(CCc1ccccc1)NC(=O)CNC(=S)N(Cc1cccs1)C1CCCC1 (centres undefined)	none
CCOc1ccc(-c2ccc(SCC(=O)Nc3nnc(C)s3)nn2)cc1	TRAIL sens C8 62, FLuc inhib CS 65, PPC-1+TRAIL kill 74 | PPC1 cytotox 75
CCOC(=O)N1CCC(Nc2c(N3CCN(c4cc(Cl)ccc4C)CC3)c(=O)c2=O)CC1	none
Cc1ccc(/C=N/Nc2nnc(Cl)c3ccccc23)cc1	TRAIL sens C8 86, FLuc inhib CS 94, PPC-1+TRAIL kill 78 | PPC1 cytotox 78
Cc1nc2sc(-c3ccccc3)cc2c(=O)[nH]1	TRAIL sens C8 77, FLuc inhib CS 90, HSP90 refold inh 17, PPC-1+TRAIL kill 65 | PPC1 cytotox 61
Cc1ccnc(NC(=O)c2ccc3c(c2)OCO3)c1	TRAIL sens C8 77, FLuc inhib CS 92, PPC-1+TRAIL kill 75 | PPC1 cytotox 74
CC[C@@]1(C(=O)OC)N[C@H](CN(C)S(=O)(=O)c2ccc(OC(F)(F)F)cc2)[C@@H]2C(=O)N(C)C(=O)[C@@H]21	none (no result: FLuc inhib CS, HSP90 refold inh, PPC-1+TRAIL kill, FLuc stim CS)
COc1ccc(-c2noc(C3CCCN(C(=O)c4ccccc4)C3)n2)cc1 (centres undefined)	none (no result: FLuc inhib CS, FLuc stim CS)
CCC(=O)Nc1cnc(NC(=O)c2cccc(F)c2)cc1C	none | PPC1 cytotox inactive
O=C1c2ccccc2-c2nnc(-c3ccccc3)cc21	TRAIL sens C8 75, FLuc inhib CS 81, PPC-1+TRAIL kill 63 | PPC1 cytotox 65
Cc1ccc(-n2c(-c3ccc(Br)cc3)c[n+]3c2CCc2ccc4cccnc4c2-3)cc1	TRAIL sens C8 65 | PPC1 cytotox inactive
CCCCCC(=O)N1C[C@H](O)[C@@H](n2cc(COC(=O)c3ccccc3)nn2)C[C@@H]1c1ccc(Cl)cc1	none (no result: FLuc inhib CS, HSP90 refold inh, PPC-1+TRAIL kill, FLuc stim CS)
CN=c1scc(C)n1/N=C/c1ccc(O)cc1O	TRAIL sens C8 67, FLuc inhib CS 81, PPC-1+TRAIL kill 71 | PPC1 cytotox 71
O=C(CCS(=O)(=O)c1ccc(Br)cc1)NCc1ccc(F)cc1	none (no result: FLuc inhib CS, PPC-1+TRAIL kill, FLuc stim CS)
Cc1ccccc1OCC(=O)O/N=C(\N)Cc1cccs1	none (no result: PPC-1+TRAIL kill)
CCc1ccc(-c2ccc(SCC(=O)NCC3CCCO3)nn2)cc1 (centres undefined)	TRAIL sens C8 59, FLuc inhib CS 80 | PPC1 cytotox inactive
Oc1ccc(-c2cnc3ccccc3n2)cc1	none (no result: FLuc inhib CS, HSP90 refold inh, PPC-1+TRAIL kill, FLuc stim CS)
O=C(NCCN1CCOCC1)c1ccc(=O)n(Cc2ccc(Cl)cc2)c1	none
COc1cc(OC)c(NC(=O)c2sc3ncn(CC(=O)N4CCOCC4)c(=O)c3c2C)cc1Cl	none (no result: FLuc inhib CS, PPC-1+TRAIL kill, FLuc stim CS)
Cc1ccccc1CN(C)CC(=O)Nc1c(C)cccc1C(C)C	none
Cc1cc(OC(C)C(=O)NCC2CCC(C(=O)O)CC2)c2c(C)c(C)c(=O)oc2c1 (centres undefined)	none (no result: FLuc inhib CS, PPC-1+TRAIL kill, FLuc stim CS)
Cc1cc(C(=O)Nc2ccc3c(c2)OCCO3)co1	FLuc inhib CS 75 | PPC1 cytotox inactive
CCOc1ccc(NC(=O)c2ccc3c(c2)OCCO3)cc1S(=O)(=O)N(CC)CC	none (no result: FLuc inhib CS, HSP90 refold inh, PPC-1+TRAIL kill, FLuc stim CS)
CCN1C(=O)CC(Sc2ccccc2N)C1=O (centres undefined)	none | PPC1 cytotox inactive
COc1ccc(-c2cn(Cc3ccc4c(c3)C(=O)c3ccccc3C4=O)nn2)cc1	none (no result: FLuc inhib CS, PPC-1+TRAIL kill, FLuc stim CS)
COc1cc(OC)c(C(=O)O/N=C(\N)c2cccc(C)c2)cc1OC	none (no result: FLuc inhib CS, PPC-1+TRAIL kill, FLuc stim CS)
N/C(=N\OC(=O)c1ccco1)c1ccc(Cl)cc1	none
COc1ccc(CSc2nc3ccccc3[nH]2)cc1	TRAIL sens C8 69, FLuc inhib CS 82, PPC-1+TRAIL kill 58 | PPC1 cytotox 55
COc1ccc(NC(=O)c2cc([N+](=O)[O-])ccc2O)cc1	TRAIL sens C8 91, FLuc inhib CS 96, HSP90 refold inh 81, PPC-1+TRAIL kill 75 | PPC1 cytotox 77
CCCOc1ccc(N2C(=O)C3C(C(C)C)NC4(C(=O)c5ccccc5C4=O)C3C2=O)cc1 (centres undefined)	none | PPC1 cytotox inactive
O=C(Nc1nc2c(s1)CCCC2)c1cccs1	TRAIL sens C8 62, FLuc inhib CS 80, PPC-1+TRAIL kill 51 | PPC1 cytotox 52
O=C(COc1cccnc1[N+](=O)[O-])c1ccc(Cl)s1	none (no result: FLuc inhib CS, FLuc stim CS)
CC(=O)N=c1sc2ccccc2n1C	none
CCCCCC(=O)N1C[C@@H](O)[C@H](n2cc(-c3ccc(F)cc3)nn2)C[C@@H]1c1ccccc1	none (no result: FLuc inhib CS, HSP90 refold inh, PPC-1+TRAIL kill, FLuc stim CS)
COc1cccc(-c2cc(C(F)(F)F)n3nc(N)nc3n2)c1	none
CCc1cc2c(SCC(=O)NC3CCCC3)ncnc2s1	none (no result: FLuc inhib CS, HSP90 refold inh, PPC-1+TRAIL kill, FLuc stim CS)
Cc1ccc2c(Cl)c(C(=O)Nc3cc(C)on3)sc2c1	none
O=C(CS(=O)(=O)Cc1ccccc1)NCc1ccccc1Cl	none (no result: FLuc inhib CS, PPC-1+TRAIL kill, FLuc stim CS)
COc1ccc(-c2cc(=O)c3cc(O)ccc3o2)cc1	FLuc inhib CS 54 | PPC1 cytotox inactive
COc1cccc(N=c2oc3ccc(OC)cc3cc2-c2nc3ccccc3[nH]2)c1	TRAIL sens C8 63 | PPC1 cytotox inactive
O=C(Cc1cccs1)Nc1nc2c(s1)CCCC2	none
CC1=C(C(=O)Nc2cc(C(=O)N3CCN(c4ccc(Cl)cc4)CC3)ccc2C)SCCO1	none (no result: FLuc inhib CS, HSP90 refold inh, PPC-1+TRAIL kill, FLuc stim CS)
COc1ccc(NC(=O)c2sc(=O)n(Cc3ccc4ccccc4c3)c2C)cc1OC	none (no result: FLuc inhib CS, HSP90 refold inh, PPC-1+TRAIL kill, FLuc stim CS)
O=C(Cn1c(NCCO)nc2ccccc21)N1CCN(Cc2ccccc2)CC1	none
